Source: PubChem
This is a sample that favours compounds with a hit; in the whole collection about 3% have one here.
SIRT5 block – inhibitors of human sirtuin-5 desuccinylase | Q9NXA8 | hit rate 1.1% among 330,000 | Purified SirT5, succinyl-peptide AMC, trypsin-coupled fluorescence | AID 652115 | inhibition, % at 15 µM; in the data active = inhibition above about 15%
Target sequence (Q9NXA8 whole entry, looked up): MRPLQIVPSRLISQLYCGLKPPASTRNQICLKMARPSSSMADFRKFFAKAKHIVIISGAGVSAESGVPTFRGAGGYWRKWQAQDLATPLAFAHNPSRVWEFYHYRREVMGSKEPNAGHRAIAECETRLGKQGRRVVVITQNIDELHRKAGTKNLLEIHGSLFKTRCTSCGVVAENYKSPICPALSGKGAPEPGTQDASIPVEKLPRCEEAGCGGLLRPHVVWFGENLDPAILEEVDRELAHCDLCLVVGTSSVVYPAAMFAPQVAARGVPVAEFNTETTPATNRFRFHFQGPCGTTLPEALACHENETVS
Ecoli rRNA inh – selective bacterial rRNA inhibition in E. coli | hit rate 1.6% among 350,000 | E. coli WT GFP vs humanized-ribosome RFP mutants, fluorescence, 24 h; stronger effect = lower value; DMSO median 0, no signal -100 | AID 720706 | GFP signal change (wild-type ribosome), % (test concentration not listed);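 active = significant combined selectivity score with lowered wild-type GFP, culture density cut under 30%, mutant RFP and density less affected; inactive = any of these conditions unmet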
PGC1a acetyl inh – lowers PGC1a acetylation signal in U2OS cells | AlphaScreen anti-acetyl-lysine; with virally co-expressed GCN5 acetyltransferase | inhibition, % at 15.6 µM | hit rate 0.17% among 350,000 | AID 651687;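 active = every replicate shows inhibition of at least 40%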
C2C12 statin – protects C2C12 myotubes from simvastatin toxicity | ATP luminescence, 48 h; scaled: DMSO 0, geranylgeraniol control 100 | rescue of ATP level, % at 7.49 µM | hit rate 0.78% among 330,000;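 active = mean ATP rescue above about 67%, or every replicate alone reaching that limit, limit read from the data, passing the limit was not always enough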;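 note: myotubes were challenged with 10 µM simvastatin during compound exposure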
Cneo AK release – Cryptococcus neoformans lysis via adenylate kinase release; C. neoformans lysis, adenylate kinase release luminescence, 4 h; normalised: neutral wells 0, clomiphene wells 100; lysis activity, % at 15 µM; hit rate 0.2% among 360,000; AID 651654;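 active = mean lysis activity across replicates of at least 80%, whatever share of replicates individually reach that level; inactive = mean lysis activity below 80%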
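read-out = cell lysis signal | test system = log-phase Cryptococcus neoformans yeast cells | input = cells at 5 × 10^6 per mL | medium = fresh YPD growth medium | signal = luminescent adenylate kinase detection reagent | timing = 4 h at 37 °C static, read 1 h later | dosing = single dose | controls = Clomiphene as positive lysis control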
S100A4 inh HTS – inhibitors of human S100A4 binding to myosin IIA peptide; P26447; S100A4/TAMRA-MyoIIA peptide fluorescence polarization; inhibition, % at 10.7 µM; hit rate 0.14% among 360,000; AID 652163;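 active = mean inhibition of at least 70% across replicates, with every replicate also reaching that level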
Target sequence (P26447 whole entry, looked up): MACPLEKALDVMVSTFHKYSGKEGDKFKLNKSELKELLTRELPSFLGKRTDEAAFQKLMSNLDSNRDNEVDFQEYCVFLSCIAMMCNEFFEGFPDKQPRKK
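Material: S100A4 monomer protein / Buffer or medium: 50 mM HEPES pH 7.2, 10 mM CaCl2, 100 mM KCl / Times: 5 min incubation before reading / Benchmarks: neutral control DMSO, positive control TFP / Reagent: labelled myosin peptide probe, 5 nM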
A number is an active result.

CCOC(=O)C1CCN(S(=O)(=O)c2cc(Br)cc3c2N(C(C)=O)C(C)C3)CC1 (stereo not drawn) was read as PGC1a acetyl inh inactive, C2C12 statin 88 and Cneo AK release inactive.
Screening CC(/C=C/c1ccco1)=N/NC(=O)c1ccc(C)nc1 returned Ecoli rRNA inh inactive, PGC1a acetyl inh inactive, C2C12 statin inactive, Cneo AK release inactive and S100A4 inh HTS inactive.
`CCc1n[nH]c2c1/C(=N/O)CCC2` gave PGC1a acetyl inh inactive, C2C12 statin 87.3 and Cneo AK release inactive.
`COc1ccc(NC(=O)c2ccc(-c3ccccc3)cc2)cc1S(=O)(=O)N1CCOCC1` gave SIRT5 block inactive, Ecoli rRNA inh inactive, PGC1a acetyl inh inactive and S100A4 inh HTS inactive.
`C[C@@H]1CN([C@@H](C)CO)C(=O)Cc2cc(NS(=O)(=O)c3ccc(Cl)cc3)ccc2O[C@@H]1CN(C)S(=O)(=O)c1cn(C)cn1` gave SIRT5 block inactive, Ecoli rRNA inh inactive, PGC1a acetyl inh inactive, C2C12 statin inactive, Cneo AK release inactive and S100A4 inh HTS inactive.
Cc1cc(C)nc(NC(=O)c2ccc(COc3ccccc3Cl)cc2)c1 was read as SIRT5 block inactive, Ecoli rRNA inh -24, PGC1a acetyl inh inactive, C2C12 statin inactive, Cneo AK release inactive and S100A4 inh HTS inactive.
CS(=O)(=O)N1CCN(C(=O)c2cc(-c3cccnc3)nc3ccc(Cl)cc23)CC1 was read as SIRT5 block inactive, Ecoli rRNA inh inactive, PGC1a acetyl inh inactive and S100A4 inh HTS inactive.
For COC(=O)C1=C(N)N(c2ccccc2C(F)(F)F)C2=C(C(=O)CCC2)C1c1ccc2c(c1)OCO2 (stereo not drawn) the results were PGC1a acetyl inh inactive, C2C12 statin 93 and Cneo AK release inactive.
CC(C)NC(=O)Nc1ccc2c(c1)C(=O)N([C@H](C)CO)C[C@@H](C)[C@H](CN(C)C(=O)Nc1ccc(F)cc1)OCCCC[C@@H](C)O2 was read as SIRT5 block inactive, Ecoli rRNA inh inactive, PGC1a acetyl inh inactive, Cneo AK release inactive and S100A4 inh HTS inactive.
For COc1ccc2c3c([nH]c2c1)[C@@H](CO)N(Cc1ccccc1)CC31CCN(S(=O)(=O)c2ccc(C)cc2)CC1 the results were SIRT5 block inactive, Ecoli rRNA inh inactive and S100A4 inh HTS inactive.
`Cc1ccc(-c2ccc([C@H]3[C@H](CO)N4C(=O)CN(C(=O)Nc5cccc(F)c5)C[C@@H]34)cc2)cc1` gave SIRT5 block inactive, Ecoli rRNA inh inactive, PGC1a acetyl inh inactive and S100A4 inh HTS inactive.
`Cc1ccccc1OCC(=O)Nc1ccc2[nH]ncc2c1` gave Ecoli rRNA inh -20.9, PGC1a acetyl inh inactive, C2C12 statin inactive, Cneo AK release inactive and S100A4 inh HTS inactive.
`CCCCCCCCCC(=O)N1CCN(c2cc3c(cc2F)c(=O)c(C(=O)O)cn3CC)CC1` gave SIRT5 block inactive, Ecoli rRNA inh inactive, PGC1a acetyl inh inactive, C2C12 statin inactive, Cneo AK release inactive and S100A4 inh HTS inactive.
O=C(Nc1nc2ccccc2s1)Nc1ccc(F)cc1F was read as SIRT5 block inactive, Ecoli rRNA inh inactive, C2C12 statin inactive, Cneo AK release inactive and S100A4 inh HTS inactive.
CC(C)c1[nH]nc2c1C(C(C)C)C(C#N)=C(N)O2 (stereo not drawn) was read as PGC1a acetyl inh inactive, C2C12 statin 72 and Cneo AK release inactive.
O=C(C[C@H]1C[C@@H]2c3cc(NC(=O)c4ccc5c(c4)OCO5)ccc3O[C@@H]2[C@@H](CO)O1)NCC1CC1 was read as SIRT5 block inactive, Ecoli rRNA inh inactive, PGC1a acetyl inh inactive, C2C12 statin inactive, Cneo AK release inactive and S100A4 inh HTS inactive.
For CN1CCN(C(=O)C[C@H]2CC[C@@H]3[C@H](COC[C@@H](O)CN3C(=O)Nc3ccc(Cl)cc3)O2)CC1 the results were SIRT5 block inactive, Ecoli rRNA inh -27.4, PGC1a acetyl inh inactive, C2C12 statin inactive, Cneo AK release inactive and S100A4 inh HTS inactive.
O=C(Cc1ccccn1)NCC[C@@H]1CC[C@@H](NC(=O)Nc2ccc(Cl)cc2)[C@H](CO)O1 was read as SIRT5 block inactive, Ecoli rRNA inh inactive, PGC1a acetyl inh inactive, C2C12 statin inactive, Cneo AK release inactive and S100A4 inh HTS inactive.
N#CC1=C(N)C(C#N)(C#N)[C@H](c2cccnc2)[C@H]2CN(C(=O)OCc3ccccc3)CC=C12 was read as SIRT5 block 16, Ecoli rRNA inh inactive, PGC1a acetyl inh inactive, C2C12 statin inactive, Cneo AK release inactive and S100A4 inh HTS inactive.
Screening O=C(NCc1ccc(Cl)cc1Cl)C1CC(=O)N(Cc2ccccc2)C1 (stereo not drawn) returned SIRT5 block inactive, Ecoli rRNA inh -23, PGC1a acetyl inh inactive, C2C12 statin inactive and S100A4 inh HTS inactive.
`C[C@@H]1CN([C@@H](C)CO)C(=O)Cc2cc(NC(=O)Nc3cccc4ccccc34)ccc2O[C@H]1CN(C)Cc1ccc2c(c1)OCO2` gave SIRT5 block inactive, Ecoli rRNA inh inactive, PGC1a acetyl inh inactive, C2C12 statin 75.2, Cneo AK release inactive and S100A4 inh HTS inactive.
Screening Cc1c(N)cc(S(=O)(=O)O)cc1NC(=O)c1cccc([N+](=O)[O-])c1 returned SIRT5 block 28, Ecoli rRNA inh inactive, PGC1a acetyl inh inactive, C2C12 statin inactive, Cneo AK release inactive and S100A4 inh HTS inactive.
`Cc1ccc(SCc2[nH]nc3c2C(c2ccco2)C(C#N)=C(N)O3)cc1` (stereo not drawn) gave PGC1a acetyl inh inactive, C2C12 statin inactive and Cneo AK release inactive.
Screening Cc1ccc(/C=N/Nc2ncc(Cl)cc2Cl)s1 returned SIRT5 block inactive, Ecoli rRNA inh -22, PGC1a acetyl inh inactive and S100A4 inh HTS inactive.
O=c1oc(CCO)cc2ccc(C#Cc3ccsc3)cc12 was read as SIRT5 block 16.9, Ecoli rRNA inh inactive, PGC1a acetyl inh inactive, C2C12 statin inactive, Cneo AK release inactive and S100A4 inh HTS inactive.
For C/C=C/c1ccc2c(c1)O[C@@H](CN(C)Cc1ccncc1)[C@@H](C)CN([C@H](C)CO)S2(=O)=O the results were SIRT5 block inactive, Ecoli rRNA inh inactive, PGC1a acetyl inh inactive, C2C12 statin inactive, Cneo AK release inactive and S100A4 inh HTS inactive.
For CCOC(=O)C1=C2c3cc(OC)c(OC)cc3CC(C)(C)N2C(=O)C1=O the results were SIRT5 block inactive, Ecoli rRNA inh inactive, PGC1a acetyl inh inactive, Cneo AK release inactive and S100A4 inh HTS inactive.
For O=C1C2C3c4ccccc4C(c4ccccc43)C2c2nc3ccccc3n21 (stereo not drawn) the results were PGC1a acetyl inh inactive, C2C12 statin 115 and Cneo AK release inactive.
